Reference: ChEMBL document CHEMBL4339209, “Chemical modifications of imidazole-containing alkoxyamines increase C-ON bond homolysis rate: Effects on their cytotoxic properties in glioblastoma cells” (Bioorg Med Chem, 2019)
Activity calls are given as the source filed them. No cut-off for these calls is given here.

Columns and labels:
[1] = Half life in H2O/MeOH buffered with HEPES/NaCl at pH 7.4 in presence of alkyl radical scavenger TEMPOR by 31P[1H]-NMR analysis; type: physicochemical; conditions: for half-life: H2O/MeOH buffered with HEPES/NaCl; for t1/2: buffer
U-87 MG = assay: Cytotoxicity against human U87MG cells assessed as reduction in cell survival measured after 72 hrs by MTT assay; type: functional, cell-based, U-87MG ATCC; conditions: for Activity: U-87MG ATCC
In short: (§1)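 MTT viability on 2D cultures, U87-MG in DMEM and U251-MG in EMEM with […], both with 10% FBS and Pen Strep. 5000 cells seeded, then 72 h exposure to 500, 250, 100, 50, 25, 10 and 5 μM (DMSO at most […]). MTT 0.5 mg/mL for 1 h, formazan in DMSO read at 550 nm. Survival as % of control. IC50 determined graphically. At least triplicate.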

[2] = Dissociation constant, pKa of the compound in 1:1 v/v D2O/CD3OD by 1H-NMR spectrometric method; type: physicochemical
In short: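 Samples in D2O/CD3OD (1:1 v/v) were adjusted with DCl/NaOD to a series of pH* values, read on a meter calibrated with non-deuterated standards, and 1H-NMR was recorded at 400 MHz. Imidazole proton chemical shifts were plotted against pH* and fitted sigmoidally. The pKa* was converted by pH = 0.929 pH* + 0.42.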

[3] = Half life in H2O/MeOH buffered with Na2CO3/NaHCO3 at pH 10.3 in presence of alkyl radical scavenger TEMPOR by 31P[1H]-NMR analysis; type: physicochemical; conditions: buffer, pH 10.3
[4] = Half life in H2O/MeOH buffered with HCl/KCl at pH 2.2 in presence of alkyl radical scavenger TEMPOR by 31P[1H]-NMR analysis; type: physicochemical; conditions: buffer
[5] = n-octanol/phosphate buffered saline partition coefficient, log D of the compound at pH 7.4 by shake-flask method; type: physicochemical
In short: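 Shake-flask partition between pre-saturated n-octanol and PBS at pH 7.4. The aqueous phase was quantified by RP-HPLC on a 4.6 × 50 mm column, eluting with CH3CN/H2O (each with 0.1% TFA) from 10:90 to 100:0 over 10 min.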

[6] = Stability in H2O/MeOH buffered with HEPES/NaCl at pH 7.4 assessed as temperature; type: physicochemical; conditions: buffer
[7] = Drug homolysis in H2O/MeOH buffered with Na2CO3/NaHCO3 at pH 10.3 assessed as activation energy in presence of alkyl radical scavenger TEMPOR by 31P[1H]-NMR analysis
[8] = Drug homolysis in H2O/MeOH buffered with HCl/KCl at pH 2.2 assessed as activation energy in presence of alkyl radical scavenger TEMPOR by 31P[1H]-NMR analysis
[9] = Drug homolysis in H2O/MeOH buffered with Na2CO3/NaHCO3 at pH 10.3 assessed as rate constant by measuring nitroxide level in presence of alkyl radical scavenger TEMPOR by 31P[1H]-NMR analysis
[10] = Drug homolysis in H2O/MeOH buffered with HEPES/NaCl at pH 7.4 assessed as rate constant by measuring nitroxide level in presence of alkyl radical scavenger TEMPOR by 31P[1H]-NMR analysis
[11] = Drug homolysis in H2O/MeOH buffered with HCl/KCl at pH 2.2 assessed as rate constant by measuring nitroxide level in presence of alkyl radical scavenger TEMPOR by 31P[1H]-NMR analysis
[12] = Drug homolysis in H2O/MeOH buffered with HEPES/NaCl at pH 7.4 assessed as activation energy in presence of alkyl radical scavenger TEMPOR by 31P[1H]-NMR analysis
U-251 [13] = assay: Cytotoxicity against human U251MG cells assessed as reduction in cell survival measured after 72 hrs by MTT assay; type: functional, cell-based; in short: as §1
U-251 [14] = assay: Cytotoxicity against human U251MG cells assessed as reduction in cell survival at IC50 measured after 72 hrs in presence of alkyl radical scavenger troxerutin by MTT assay; type: functional, cell-based
In short: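 U251-MG cells in EMEM (10% FBS, Pen Strep, […]) were exposed for 72 h to alkoxyamine together with an equal concentration of the alkyl radical scavenger troxerutin. Survival was read by MTT (0.5 mg/mL, 1 h, OD 550 nm) as % of control, and compared with alkoxyamine alone. At least triplicate.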

Q: Which half-life [1] does the source give for `CCOP(=O)(OCC)C(N(OC(C)c1cc[n+](C)cc1)C(C)(C)C)C(C)(C)C` (stereo not given) here?
A: 0.75 h

Q: What about the IC50 (U-87 MG) of the same molecule?
A: 250 µM

Q: With `CCOP(=O)(OCC)C(N(OC(C)c1ccncc1)C(C)(C)C)C(C)(C)C` (stereo not given) as the molecule, how does the pKa ([2]; 1:1 v/v D2O/CD3OD, read-out: pKa) read?
A: 4.7

Q: For `CCOP(=O)(OCC)C(N(OC(C)c1ncc[nH]1)C(C)(C)C)C(C)(C)C` (stereo in doubt; form 1) [listing 1 of 2 here], which pKa [2] is on record?
A: 6.04

Q: And the t1/2 [3]?
A: 312 h

Q: And the t1/2 [4]?
A: 5 h

Q: What about the t1/2 [1] of the same molecule?
A: 81 h

Q: What about the logD ([5]; octanol/water) of the same molecule?
A: 4.1

Q: With `CCOP(=O)(OCC)C(N(OC(C)n1cc[n+](C)c1)C(C)(C)C)C(C)(C)C` (stereo in doubt; form 1) [listing 1 of 2 here] as the molecule, how does the T [6] read?
A: 100 °C

Q: And the t1/2 [1]?
A: 5 yr

Q: And the IC50 (U-87 MG)?
A: 25 to 380 µM

Q: What about the logD ([5]; octanol/water) of the same molecule?
A: -0.1

Q: Which T [6] does the source give for `CCOP(=O)(OCC)C(N(OC(C)c1cn(C)c[n+]1C)C(C)(C)C)C(C)(C)C` (stereo in doubt; form 1) [listing 1 of 2 here] here?
A: 70 °C

Q: And the half-life [1]?
A: 25 h

Q: What about the IC50 (U-87 MG) of the same molecule?
A: 25 to 380 µM

Q: And the logD ([5]; n-octanol/phosphate buffered saline, read-out: logD)?
A: 0.8

Q: What does the source list for `CCOP(=O)(OCC)C(N(OC(C)c1n(C)cc[n+]1C)C(C)(C)C)C(C)(C)C` (stereo in doubt; form 1) [listing 1 of 2 here]?
A: T [6]: 70 °C; t1/2 [1]: 10 h; IC50 (U-87 MG): 25 to 380 µM; logD ([5]; octanol/water): -0.2

Q: Which results are given for `CCOP(=O)(OCC)C(N(OC(C)c1c[nH]cn1)C(C)(C)C)C(C)(C)C` (stereo in doubt; form 1)?
A: Ea [7]: 29.4 kcal/mol; Ea [8]: 28.5 kcal/mol; Kdiss [9]: 1.53 ×10⁻⁴ /s; Kdiss [10]: 2.08 ×10⁻⁴ /s; Kdiss [11]: 5.23 ×10⁻⁴ /s; Ea [12]: 29.2 kcal/mol; Activity (U-87 MG): Dose-dependent effect; Activity (U-251 [13]): Dose-dependent effect

Q: For `CCOP(=O)(OCC)C(N(OC(C)c1cn(C)c[n+]1C)C(C)(C)C)C(C)(C)C` (stereo in doubt; form 1) [listing 2 of 2 here], which Kdiss [10] is on record?
A: 5.73 ×10⁻⁴ /s

Q: What about the Ea [12] of the same molecule?
A: 27.7 kcal/mol

Q: And the Activity (U-87 MG)?
A: Dose-dependent effect

Q: And the Activity (U-251 [13])?
A: Dose-dependent effect

Q: For `CCOP(=O)(OCC)C(N(OC(C)c1cn(C)cn1)C(C)(C)C)C(C)(C)C` (stereo in doubt; form 1), which Ea [7] is on record?
A: 30.2 kcal/mol

Q: What about the Ea [8] of the same molecule?
A: 28.3 kcal/mol

Q: What about the Kdiss [9] of the same molecule?
A: 4.89 ×10⁻⁵ /s

Q: And the Kdiss [10]?
A: 8.58 ×10⁻⁵ /s

Q: What about the Kdiss [11] of the same molecule?
A: 7.84 ×10⁻⁴ /s

Q: What about the Ea [12] of the same molecule?
A: 29.8 kcal/mol

Q: And the Activity (U-87 MG)?
A: Dose-dependent effect

Q: What about the Activity (U-251 [13]) of the same molecule?
A: Dose-dependent effect

Q: Which Kdiss [10] does the source give for `CCOP(=O)(OCC)C(N(OC(C)c1n(C)cc[n+]1C)C(C)(C)C)C(C)(C)C` (stereo in doubt; form 1) [listing 2 of 2 here] here?
A: 1.27 ×10⁻³ /s

Q: What about the Ea [12] of the same molecule?
A: 27.1 kcal/mol

Q: And the Activity (U-87 MG)?
A: Dose-dependent effect

Q: What about the Activity (U-251 [13]) of the same molecule?
A: Dose-dependent effect

Q: For `CCOP(=O)(OCC)C(N(OC(C)c1ncc[nH]1)C(C)(C)C)C(C)(C)C` (stereo in doubt; form 1) [listing 2 of 2 here], which Ea [7] is on record?
A: 29.2 kcal/mol

Q: And the Ea [8]?
A: 26.7 kcal/mol

Q: And the Kdiss [9]?
A: 1.97 ×10⁻⁴ /s

Q: And the Kdiss [10]?
A: 2 ×10⁻⁴ /s

Q: What about the Kdiss [11] of the same molecule?
A: 7.47 ×10⁻⁴ /s

Q: What about the Ea [12] of the same molecule?
A: 28.4 kcal/mol

Q: And the Activity (U-87 MG)?
A: Dose-dependent effect

Q: What about the Activity (U-251 [13]) of the same molecule?
A: Dose-dependent effect

Q: What does the source list for `CCOP(=O)(OCC)C(N(OC(C)c1nccn1C)C(C)(C)C)C(C)(C)C` (stereo in doubt; form 1)?
A: Ea [7]: 28.7 kcal/mol; Ea [8]: 26.2 kcal/mol; Kdiss [9]: 4.31 ×10⁻⁴ /s; Kdiss [10]: 4.76 ×10⁻⁴ /s; Kdiss [11]: 1.51 ×10⁻³ /s; Ea [12]: 27.8 kcal/mol; Activity (U-87 MG): Dose-dependent effect; Activity (U-251 [13]): Dose-dependent effect

Q: With `CCOP(=O)(OCC)C(N(OC(C)n1cc[n+](C)c1)C(C)(C)C)C(C)(C)C` (stereo in doubt; form 1) [listing 2 of 2 here] as the molecule, how does the Kdiss [10] read?
A: 2.84 ×10⁻⁵ /s

Q: What about the Ea [12] of the same molecule?
A: 32.3 kcal/mol

Q: What about the Activity (U-87 MG) of the same molecule?
A: Dose-dependent effect

Q: And the Activity (U-251 [13])?
A: Dose-dependent effect

Q: And the Activity (U-251 [14])?
A: Active

Q: What does the source list for `CCOP(=O)(OCC)C(N(OC(C)c1cn(C)cn1)C(C)(C)C)C(C)(C)C` (stereo in doubt; form 2)?
A: pKa [2]: 6.56; t1/2 [3]: 1680 h; t1/2 [4]: 170 h; t1/2 [1]: 528 h; logD ([5]; octanol/water): 3.8
